Laboratory results taken from ChEMBL document CHEMBL1132709, “Novel cyclopropapyrroloindole derivative (AT-3510) bearing methoxycarbonyl and trifluoromethyl groups” (J Med Chem, 1999).
In brackets after ≈: the same amount, converted by molar mass.

Assays:
HeLa = assay: Concentration required to inhibit the growth of HeLaS3 human uterine cervix carcinoma cells by 50%; assay type: functional, cell-based
Mus musculus [1] = assay: In vivo antitumor activity (0.25 mg/Kg) is the measure of tumor growth inhibition of colon 26 murine […] cells.; assay type: functional
How it was run: (§1)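 Colon 26 cells (10^6/mouse) inoculated sc into male CDF1 mice on day 0; drug given iv on day 7. Read-out is percentage tumor growth inhibition versus the untreated group.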

Mus musculus [2] = assay: In vivo antitumor activity (0.5 mg/Kg) is the measure of tumor growth inhibition of colon 26 murine […] cells.; assay type: functional; how it was run: as §1
P338 = assay: In vitro concentration required to inhibit the growth of […] murine leukemia cells by 50%; assay type: functional, cell-based; settings: Mus musculus
Mus musculus [3] = assay: In vivo antitumor activity (0.25 mg/Kg) is the measure of increase in life span of mice bearing P388 murine leukemia cells; 2/2 cured mice (>60-day survivors); assay type: functional, organism-based
[4] = Ratio between max dose within 10% body weight loss and tumor growth inhibition; assay type: functional
How it was run: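 Ratio of maximum dose within 10% body weight loss to the dose giving 50% tumor growth inhibition, in sc Colon 26-bearing mice dosed iv.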

Mus musculus [5] = assay: In vivo concentration required to inhibit the Colon 26 murine […] cell growth by 50%; assay type: functional
Mus musculus [6] = assay: In vivo antitumor activity is the measure of tumor growth inhibition of Colon 26 murine […] cells.; assay type: functional
How it was run: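 Colon 26 cells (10^6/mouse) inoculated sc into male CDF1 mice on day 0; single iv dose on day 7. Tumor growth inhibition expressed as percentage versus untreated group.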

Mus musculus [7] = assay: In vivo antitumor activity (0.125 mg/Kg) is the measure of tumor growth inhibition of colon 26 murine […] cells.; assay type: functional; how it was run: as §1

COC(=O)c1c(C(F)(F)F)[nH]c2c(O)cc3c(c12)[C@H](CCl)CN3C(=O)c1cc2cc(NC(=O)c3cc4cccc(OC)c4cn3)ccc2[nH]1 (racemic)
IC50 (HeLa): 0.51 ng/mL (≈ 0.737 nM)
TGI (Mus musculus [1]): 90%

COC(=O)c1c(C(F)(F)F)[nH]c2c(O)cc3c(c12)[C@H](CCl)CN3C(=O)c1cc2cc(NC(=O)c3cc4cc(OC)c(OC)c(OC)c4[nH]3)ccc2[nH]1 (racemic)
IC50 (HeLa): 0.2 ng/mL (≈ 0.27 nM)
TGI (Mus musculus [1]): 83%

COC(=O)c1c(C(F)(F)F)[nH]c2c(O)cc3c(c12)[C@H](CCl)CN3C(=O)c1cc2cc(NC(=O)c3cc4ccc(OC)cc4o3)ccc2[nH]1 (racemic)
IC50 (HeLa): 0.12 ng/mL (≈ 0.176 nM)
TGI (Mus musculus [2]): 94%

COC(=O)c1c(C(F)(F)F)[nH]c2c(O)cc3c(c12)[C@H](CCl)CN3C(=O)c1cc2cc(NC(=O)c3cc4ccccc4cn3)ccc2[nH]1 (racemic)
IC50 (HeLa): 0.24 ng/mL (≈ 0.363 nM)
TGI (Mus musculus [1]): 82%

COC(=O)c1c(C(F)(F)F)[nH]c2c1[C@@]13C[C@@H]1CN(C(=O)c1cc4cc(NC(=O)c5cc6ccccc6[nH]5)ccc4[nH]1)C3=CC2=O (racemic)
IC50 (P338): 0.86 ng/mL (≈ 1.4 nM)
ILS (Mus musculus [3]): 2/2 cured mice (>60-day survivors)

COC(=O)c1c(C)[nH]c2c1[C@@]13C[C@@H]1CN(C(=O)c1cc4cc(OC)c(OC)c(OC)c4[nH]1)C3=CC2=O (racemic)
IC50 (P338): 0.34 ng/mL (≈ 0.692 nM)

COC(=O)c1c(C(F)(F)F)[nH]c2c(O)cc3c(c12)[C@H](CCl)CN3C(=O)c1cc2cc(NC(=O)c3cc4c(OC)c(OC)c(OC)cc4[nH]3)ccc2[nH]1
IC50 (HeLa): 0.94 ng/mL (≈ 1.27 nM)
TGI (Mus musculus [2]): 95%

COC(=O)c1c(C(F)(F)F)[nH]c2c(O)cc3c(c12)[C@H](CCl)CN3C(=O)c1cc2c(OC)c(OC)c(OC)cc2[nH]1 (racemic)
IC50 (HeLa): 32 ng/mL (≈ 55 nM)

COC(=O)c1c(C(F)(F)F)[nH]c2c(O)cc3c(c12)[C@H](CCl)CN3C(=O)c1cc2cc(NC(=O)c3cc4cc(OC)ccc4o3)ccc2[nH]1 (racemic)
IC50 (HeLa): 0.064 ng/mL (≈ 0.094 nM)
TGI (Mus musculus [2]): 94%

COC(=O)c1c(C(F)(F)F)[nH]c2c(O)cc3c(c12)[C@H](CCl)CN3C(=O)c1cc2cc(OC)c(OC)c(OC)c2[nH]1 (racemic)
IC50 (HeLa): 0.25 ng/mL (≈ 0.43 nM)

COC(=O)c1c(C(F)(F)F)[nH]c2c(OC(=O)N3CCN(C)CC3)cc3c(c12)[C@H](CCl)CN3C(=O)c1cc2cc(NC(=O)c3cc4cc(OC)c(OC)c(OC)c4o3)ccc2[nH]1
Ratio [4]: 4.5
TGI50 (Mus musculus [5]): 0.0533 mg/kg
TGI (Mus musculus [6]): 90%

COC(=O)c1c(C(F)(F)F)[nH]c2c(O)cc3c(c12)[C@H](CCl)CN3C(=O)c1cc2cc(NC(=O)c3cc4ccc(OC)cc4cn3)ccc2[nH]1
IC50 (HeLa): 0.11 ng/mL (≈ 0.159 nM)
TGI (Mus musculus [1]): 82%

COC(=O)c1c(C(F)(F)F)[nH]c2c(O)cc3c(c12)[C@H](CCl)CN3C(=O)c1cc2cc(NC(=O)c3cc4cccc(OC)c4o3)ccc2[nH]1 (racemic)
IC50 (HeLa): 0.51 ng/mL (≈ 0.749 nM)
TGI (Mus musculus [2]): 96%

COC(=O)c1c(C(F)(F)F)[nH]c2c(O)cc3c(c12)[C@H](CCl)CN3C(=O)c1cc2cc(NC(=O)c3cc4c(OC)cccc4cn3)ccc2[nH]1 (racemic)
IC50 (HeLa): 0.2 ng/mL (≈ 0.289 nM)
TGI (Mus musculus [7]): 67%

COC(=O)c1c(C(F)(F)F)[nH]c2c(O)cc3c(c12)[C@H](CCl)CN3C(=O)c1cc2cc(NC(=O)c3cc4cc(OC)c(OC)c(OC)c4o3)ccc2[nH]1 (racemic)
IC50 (HeLa): 0.17 ng/mL (≈ 0.229 nM)
TGI (Mus musculus [7]): 74%

COC(=O)c1c(C(F)(F)F)[nH]c2c(O)cc3c(c12)[C@H](CCl)CN3C(=O)c1cc2cc(NC(=O)c3ccc4ccccc4c3)ccc2[nH]1 (racemic)
IC50 (HeLa): 0.22 ng/mL (≈ 0.333 nM)
TGI (Mus musculus [2]): 84%

COC(=O)c1c(C(F)(F)F)[nH]c2c(OC(=O)N3CCN(C)CC3)cc3c(c12)[C@H](CCl)CN3C(=O)c1cc2cc(NC(=O)c3cc4cc(OC)ccc4o3)ccc2[nH]1.Cl
Ratio [4]: 6.8
TGI50 (Mus musculus [5]): 0.148 mg/kg
TGI (Mus musculus [6]): 86%
